# Assay outcomes as filed in PubChem BioAssay.
# Shown are actives, neighbours in structure and some others; about 3.8% of the full set was active somewhere.
# Beta2AR agonist: activates human beta-2 adrenergic receptor causing internalization | AID 504454 | 0.43% of 340,000 active | Am2.2-beta2AR cells, FAP receptor internalization, flow cytometry | response, % (test concentration not listed);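 active = response above a set limit, near 3 SD of response in nonfluorescent compounds, cut at about 42% in these data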
# Target sequence (P07550 whole entry, looked up): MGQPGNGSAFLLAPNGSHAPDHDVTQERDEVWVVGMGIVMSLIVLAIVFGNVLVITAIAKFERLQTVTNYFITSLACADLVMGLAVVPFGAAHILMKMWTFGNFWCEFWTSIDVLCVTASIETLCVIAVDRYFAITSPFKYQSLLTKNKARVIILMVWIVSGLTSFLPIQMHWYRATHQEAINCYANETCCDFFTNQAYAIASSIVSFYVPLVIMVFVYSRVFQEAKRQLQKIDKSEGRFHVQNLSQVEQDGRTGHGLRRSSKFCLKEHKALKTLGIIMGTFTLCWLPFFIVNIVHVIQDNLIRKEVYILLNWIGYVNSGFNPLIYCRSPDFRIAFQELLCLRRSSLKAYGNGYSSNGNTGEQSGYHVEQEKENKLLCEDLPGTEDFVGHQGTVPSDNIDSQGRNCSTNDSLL
# T cell HTS: T cell immune modulators affecting CD8 T cell-vesicle binding; response (vesicle binding), % at 7 µM; 0.068% of 330,000 active; AID 2052; 2C CD8+ T cell-vesicle binding, flow cytometry; hits give low values;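 active = response, share of CD8 T cells binding vesicles, and their 90th percentile fluorescence all below set limits, cut at about 80% in these data, passing the limit was not always enough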;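 also: values below 100% mean blocked vesicle binding to the CD8+ T cells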
#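 Material: murine 2C transgenic CD8+ T lymphocytes / Also added: QL9-peptide-loaded Drosophila micro-vesicles bearing Ld, ICAM-1 and B7-1 / Schedule: binding step 1.5 h, 37 °C, antibody labelling 20 min, ice / Signal: flow cytometry, PE anti-B7-1 (FL2) versus Alexa647 anti-CD8 (FL8), PFA-fixed / Evaluation: percent CD8+ FL2 mean versus row control / Benchmarks: naked versus QL9-loaded vesicles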
# V-ATPase pHluor: regulators of yeast V-ATPase proton transport; S. cerevisiae, pHLuorin cytosolic pH fluorescence; response, % at 10 µM; 0.37% of 350,000 active; in the data active = response mostly above about 7.3%, no sharp cut-off; inactive = mostly below about 5.4%; also: actives read high
# MPTP inh: inhibitors of mitochondrial permeability transition pore | isolated mouse mitochondria, Ca2+ swelling absorbance, 30 min | inhibition, % at 10 µM | 1.4% of 360,000 active;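 active = inhibition of 50% or more, scaled per plate between neutral and stimulator controls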;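 also: 0% = DMSO wells given calcium and 100% = 1 mM EGTA wells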
# rCAG binder: r(CAG) repeat RNA binding; 1.3% of 370,000 active; TO-PRO-1 dye displacement fluorescence; AID 651821; inhibition, % at 3 µM;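 active = inhibition above the plate cutoff, the mean of all test compounds on that plate plus 3 SD, cut at about 35% in these data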;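 also: 0% = DMSO alone and 100% = 100 µM mitoxantrone as full dye displacement; higher means more dye released from RNA so lower well fluorescence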
# Exocytosis inh: lytic granule exocytosis inhibition; TALL-104 LAMP-1 surface exposure, flow cytometry; cells stimulated with thapsigargin and PMA; inhibition, % at 10 µM; 0.66% of 360,000 active;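 active = inhibition above about 55%, limit read from the data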
# rCAG bind conf: r(CAG) RNA repeat binding, confirmation; shares compounds with rCAG binder; TO-PRO-1 dye displacement fluorescence; inhibition, % at 3 µM; 70% of 4,300 active; AID 652065;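 active = inhibition above a per-plate cutoff, the mean inhibition of sample wells plus 3 SD, cut at about 35% in these data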;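 also: loss of TO-PRO-1 fluorescence as compound displaces dye from 1x1 AA loop RNA; 0% = DMSO only wells and 100% = 100 µM mitoxantrone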
# DNA CAG counter: disrupts DNA CAG TO-PRO-1 complex, flagging rCAG hits | shares compounds with rCAG binder | d(CAG) DNA oligo TO-PRO-1 dye displacement, fluorescence | inhibition, % at 3 µM | 94% of 4,300 active | AID 652068;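 active = inhibition above its plate's cutoff, the mean test-well inhibition plus 3 SD, cut at about 4.8% in these data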;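 also: 0% = DNA dye mix with DMSO and 100% = 100 µM mitoxantrone; hits displace the dye from DNA and so lower well fluorescence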
# dCAG dye DR: DNA CAG dye complex inhibition, dose response counter-screen; shares compounds with rCAG binder; DNA CAG/GTC duplex TO-PRO-1 dye displacement fluorescence; IC50, µM; 20% of 250 active; in the data active = IC50 below about 10 µM
# * marks the source's active call; other numbers are inactive results; · = not tested or not shown.
SMILES,Beta2AR agonist,T cell HTS,V-ATPase pHluor,MPTP inh,rCAG binder,Exocytosis inh,rCAG bind conf,DNA CAG counter,others
CCCCCOc1ccc(/C(C)=N/NC2=NCCN2)cc1,15.1,249.7,-2.5,49.4,6.8,35.0,·,·,
CCOc1cc(/C=C/c2ccc3cccc([N+](=O)[O-])c3n2)cc(Cl)c1O,2.2,281.6,1.1,1.1,41.3*,-0.9,33.2,13.4*,
O=C(CCN1C(=O)/C(=C\C=C\c2ccccc2)SC1=S)Nc1cccc(C(=O)O)c1,9.1,474.4,3.5,0.4,86.0*,-5.8,84.0*,54.1*,
CC1=Nc2cc(C(=O)O)ccc2Sc2ccc(Br)cc21,5.4,433.2,-0.8,-0.4,50.5*,0.4,55.2*,22.1*,
CCCCN=C(N)NC(=O)c1ccccc1,·,·,·,·,2.2,·,·,·,
O=C(O)c1cccc(N/N=C/c2sc(N3CCOCC3)nc2-c2ccccc2)c1,-3.7,237.2,4.9,-1.1,25.5,-5.5,·,·,
CCCC[C@@H]1C=C(C(=O)O)[C@H](c2ccc(Br)cc2)N1S(=O)(=O)c1ccc(C)cc1,4.0,285.3,-1.7,1.6,53.0*,2.4,54.2*,19.1*,
Cc1ccc(NC(=O)CSc2ncc(S(=O)(=O)c3ccccc3)c(=O)[nH]2)cc1C,-7.2,0.0,-0.5,1.2,49.4*,-2.8,43.2*,11.5*,
CCOC(=O)c1c(CSC(=N)N)n(C)c2cc(Br)c(OC(C)=O)cc12,3.6,563.2,4.9,-0.4,14.0,49.3,·,·,
CCCC[C@H]1C2CC(OC(=O)Nc3ccc(F)cc3)C(C2)[C@H]2CCCCN21 (stereo partly drawn),·,·,·,·,6.0,·,·,·,
O=C(N/N=C/c1cc([N+](=O)[O-])cc([N+](=O)[O-])c1O)C(O)(c1ccccc1)c1ccccc1,-3.3,272.1,5.9,-0.9,67.8*,8.3,70.8*,30.0*,
N#Cc1c(NC(=O)Cn2cnc3ccccc3c2=O)oc(-c2ccccc2)c1-c1ccccc1,1.4,66.4,3.5,-1.2,43.3*,-11.9,33.6,13.6*,
CN1C(=O)[C@@]2(C3=C(CCCC3=O)OC3=C2C(=O)CC(C)(C)C3)c2ccccc21,·,·,·,·,3.4,·,·,·,
O=C(NCCN1CCC(Cc2ccccc2)CC1)C1CCCN(S(=O)(=O)c2ccc([N+](=O)[O-])cc2)C1 (stereo not drawn),·,·,·,·,1.8,·,·,·,
CC(=O)c1sc(N/N=C\c2c(O)ccc3ccccc23)nc1C,-95.0,524.8,-1.5,23.2,52.5*,6.4,60.2*,28.8*,
Cc1ccc(-c2csc(NC(=O)c3ccno3)n2)cc1,4.4,385.6,1.5,1.0,45.3*,1.0,48.7*,22.0*,
CCCC(=O)OC12CCCN(C1)/C(=C/c1ccc(Cl)cc1)C2 (stereo not drawn),·,·,·,·,2.4,·,·,·,
Cc1cc(-c2nc3cccnc3s2)ccc1NS(=O)(=O)c1cccs1,-4.6,379.8,-2.8,1.2,49.8*,-0.7,37.1*,11.3*,
Cc1ccc([C@@H]2CC=C(C(=O)O)[C@H](c3ccccc3)N2S(=O)(=O)c2ccc(C)cc2)cc1,2.5,447.1,-1.1,-0.6,55.6*,19.3,58.8*,21.9*,
COC(=O)CCC(=O)N1C2=NC3=C(C(=O)N(Cc4ccc5c(c4)OCO5)C3=O)C3N(C)c4ccccc4[C@]23C[C@H]1CO (stereo partly drawn),·,·,·,·,13.5,·,·,·,
O=C(O)c1ccccc1N1C(=O)C2C3c4ccccc4C(Br)(c4ccccc43)C2C1=O (stereo not drawn),1.5,307.4,1.7,0.9,34.7*,2.2,26.8,4.5*,
O=C1NC(=Nc2cccc(O)c2)S/C1=C\c1cccc([N+](=O)[O-])c1,4.5,438.1,1.6,2.3,47.5*,7.9,33.3,10.9*,
O=[N+]([O-])c1ccc(Cl)c(S(=O)(=O)Nc2ccc(-c3ccc(N4CCCC4)nn3)cc2)c1,-0.9,689.0,-1.1,-0.3,47.1*,-1.0,39.3*,11.6*,
